Bioassay records (PubChem)
NadD inh: inhibitors of S. aureus NadD, primary screen, biochemical, colorimetric, uHTS; Nicotinate-nucleotide adenylyltransferase NadD (Staphylococcus aureus N315); purified NadD enzyme, colorimetric absorbance read-out; inhibition, % at 20 µM; 360,000 tested, 0.78% active; in the data active means inhibition above about 26%
SUMO1 PPI mod: modulators of SUMO1 protein-protein interactions, primary screen, biochemical, uHTS | inhibition, % at 20 µM | SUMO1 binding to a labelled peptide, TR-FRET, 1 h | Small ubiquitin-related modifier 1 (Homo sapiens), P63165 | 360,000 tested, 0.33% active | AID 602429, 2012; in the data active means inhibition above about 37%
Target sequence (P63165 whole entry, looked up): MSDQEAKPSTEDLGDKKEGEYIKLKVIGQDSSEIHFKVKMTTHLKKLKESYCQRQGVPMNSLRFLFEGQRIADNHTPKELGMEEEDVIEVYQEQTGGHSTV
LMPTP block: LMPTP phosphatase inhibitors, primary screen, biochemical, fluorescence intensity, uHTS; inhibition, % at 20 µM; recombinant LMPTP-A, OMFP fluorogenic substrate; Low molecular weight phosphotyrosine protein phosphatase (Homo sapiens), P24666; 360,000 tested, 0.22% active;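 active means compounds that cut the enzyme signal by at least half of the control window in the single-dose screen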;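 further: plate controls were DMSO wells with enzyme plus substrate for no effect and substrate without enzyme for full effect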
Target sequence (P24666 whole entry, looked up): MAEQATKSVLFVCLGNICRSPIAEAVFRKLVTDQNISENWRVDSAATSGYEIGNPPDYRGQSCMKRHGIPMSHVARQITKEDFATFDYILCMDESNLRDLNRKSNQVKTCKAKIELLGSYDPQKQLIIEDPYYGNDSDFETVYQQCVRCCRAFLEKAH
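Test system: LMPTP-A, protein tyrosine phosphatase of low molecular weight; Input: 0.625 nM enzyme; Incubation: 50 min dark incubation at room temperature; Signal: endpoint fluorescence intensity from OMFP dephosphorylation; Read-out basis: % inhibition versus control wells.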
STEP inh: STEP phosphatase inhibitors, primary screen, biochemical, fluorescence intensity, uHTS; Tyrosine-protein phosphatase non-receptor type 5 (Homo sapiens), P54829; recombinant STEP, OMFP fluorogenic substrate; inhibition, % at 20 µM; 360,000 tested, 0.25% active;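 active means inhibition at 20 µM, scaled per plate between control wells, above about 37%, limit read from the data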;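 further: 0% = DMSO with enzyme and substrate and 100% = substrate only without enzyme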
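Test system: STEP tyrosine phosphatase / Reagent: OMFP at 25 µM / Doses: 20 µM, 1% DMSO / Read-out: percent inhibition scaled to no-enzyme and uninhibited-enzyme controls, plate-pattern corrected / Detection: FITC-channel fluorescence of OMFP product / Medium: Bis-Tris buffer pH 6.0, 2.5 mM DTT, 0.005% Tween 20 / Schedule: 20 min at room temperature, dark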
Scp1 inh: Scp-1 phosphatase inhibitors, primary screen, biochemical, colorimetric, uHTS; Carboxy-terminal domain RNA polymerase II polypeptide A small phosphatase 1 (Homo …; Recombinant Scp1, phosphopeptide, malachite green phosphate absorbance; inhibition, % at 20 µM; 340,000 tested, 0.88% active;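 active means inhibition above about 50% at 20 µM, limit read from the data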;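 further: plate controls were DMSO wells with enzyme for no effect and wells lacking enzyme for full effect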
Target sequence (Q9GZU7 76-261 limits assumed): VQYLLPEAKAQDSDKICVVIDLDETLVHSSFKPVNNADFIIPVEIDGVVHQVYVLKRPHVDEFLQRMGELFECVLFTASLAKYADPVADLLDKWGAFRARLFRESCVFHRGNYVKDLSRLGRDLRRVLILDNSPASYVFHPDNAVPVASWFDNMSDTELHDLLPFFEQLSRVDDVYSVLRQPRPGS
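Times: enzyme reaction 45 min at room temperature, colour 5 min, stabilisation 30 min. Material: SCP-1 catalytic fragment, aa 76-261. Medium: Acidic Tris acetate buffer with magnesium and detergent. Signal: colorimetric free-phosphate detection, absorbance 630 nm. Read-out basis: % inhibition of SCP-1 phosphate liberation. Reagent: Phosphorylated 17-residue peptide substrate.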
DNMT1 inh: human DNMT1 methyltransferase inhibitors, primary screen, biochemical, molecular beacon, fluorescence, HinP1I cleavage, uHTS; DNA (cytosine-5)-methyltransferase 1 (Homo sapiens), P26358; inhibition (reported as % activation of signal), % at 10 µM; 360,000 tested, 0.83% active; AID 588458, 2011; in the data active means inhibition above about 50%
Beacon interf DR: spectral interference with molecular beacon fluorescence, dose response, artefact control for DNMT1 inhibitor project, biochemical, fluorescent molecular beacon. 200 tested, under 10 active. IC50, µM. spectral interference counter-screen. shares compounds with DNMT1 inh; call rule not given here
DNMT1 confirm: DNMT1 methyltransferase inhibitor retest, confirmation, biochemical, molecular beacon, fluorescence, single concentration | shares compounds with DNMT1 inh | DNMT1 molecular beacon HinP1I cleavage | inhibition, % at 10 µM | 2,300 tested, 8% active | AID 602385, 2012;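 active means average inhibition of at least 30% in the single-concentration confirmation test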
Beacon interf: beacon fluorescence artifact counter-screen; shares compounds with DNMT1 inh; activation (fluorescence interference), % at 10 µM; DNMT1 molecular beacon spectral interference counterscreen, fluorescence 485/520; 2,300 tested, 1% active;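 active means activation of at least 30% at 10 µM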;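 further: DNMT1 catalytic domain with a HinP1I cleavage step and a FAM/dabcyl DNA beacon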
* = called active by the depositor; . = no result given. Sampled rows, rich in hits. Any-hit rate of the full collection: about 2.4%.

SMILES	NadD inh	SUMO1 PPI mod	LMPTP block	STEP inh	Scp1 inh	DNMT1 inh	DNMT1 confirm	Beacon interf	others
COc1ccccc1N(C)S(=O)(=O)c1ccc(C)c(C(=O)N2CCCCCC2)c1	2.2	9.0	-0.1	0.4	-6.2	2.0	.	.
CC(=O)c1c(C)[nH]c(C(=O)OCC(=O)Nc2cccc(S(=O)(=O)N(C)C)c2)c1C	0.9	3.6	-0.4	-1.4	0.6	1.4	.	.
O=C(Nc1cc2nn(-c3ccccc3)nc2cc1Cl)c1ccco1	19.2	-6.9	13.3	2.5	-10.1	74.8*	0.4	-4.6
Cc1c(CN2CCCC(CO)(Cc3cccc(Cl)c3)C2)cnn1C (stereo unspecified)	-6.4	2.4	0.9	-3.2	-9.6	5.9	.	.
CCc1nnc(NS(=O)(=O)c2ccc(NC(=S)NC(=O)/C=C/c3ccc(C(C)C)cc3)cc2)s1	69.2*	27.2	3.7	0.1	-10.5	62.1*	33.1*	-4.2	Beacon interf DR=>99
Cc1cc(C)cc(C(=O)OCC(=O)N2CCCCCC2)c1	-7.9	-2.7	-0.6	-3.6	-7.9	8.8	.	.
COc1ccc(C(=O)NC(=S)Nc2nnn(C)n2)cc1	5.0	0.9	0.3	-3.2	-14.1	86.1*	3.5	6.6
COC(=O)c1ccc(CCc2cc(O)ccc2O)cc1	5.9	-2.1	-0.2	-0.6	-10.4	72.3*	4.1	4.9
NC(=O)CC(NC(=O)Cc1ccc(Br)cc1)c1ccc(N2CCC(Br)CC2)c([N+](=O)[O-])c1 (stereo unspecified)	-3.5	-2.1	1.5	1.4	4.0	76.7*	-4.4	-3.0
Cc1ccccc1CNc1ccc(C(CC(N)=O)NC(=O)c2ccc(Br)cc2)cc1[N+](=O)[O-] (stereo unspecified)	0.4	-13.8	-0.2	-1.0	-10.3	61.1*	0.4	-0.9
CCOc1ccc(-n2c(SCC(=O)N3CCc4ccccc43)nnc2-c2c[nH]c3ccccc23)cc1	8.1	14.8	15.5	3.9	13.2	80.5*	-1.1	-5.7
C/C(CC(=O)NCc1ccco1)=N\NC(=O)Cc1ccccc1	2.2	1.2	-2.0	-1.9	-1.9	-3.6	.	.
COc1ccc2oc(=O)cc(-c3cc4cccc(OC)c4o3)c2c1	1.7	1.4	0.0	1.1	-5.2	0.7	.	.
CC(=O)C1=NN(c2ccc(Cl)cc2)C(c2ccc3c(c2)OCO3)N(C(C)=O)N1C (stereo unspecified)	-2.3	0.3	2.0	-1.0	-7.0	2.7	.	.
O=C(CN1C(=O)NC2(CCCC2)C1=O)N1CCN(S(=O)(=O)c2ccccc2[N+](=O)[O-])CC1	-7.0	-9.9	-1.8	2.4	-3.8	4.2	.	.
CC1(C)CC(N2CCCC2)=CC(=[N+]2CCCCC2)C1	7.0	1.9	-1.1	-2.1	1.2	0.3	.	.
COc1cc(/C=C(\C#N)c2nc3ccccc3s2)ccc1OCC(=O)Nc1ccccc1	2.4	0.3	2.2	-3.5	-9.3	57.0*	5.4	6.1
NC(=O)CC(NC(=O)Cc1ccc(Br)cc1)c1ccc(N2CCC(Cc3ccccc3)CC2)c([N+](=O)[O-])c1 (stereo unspecified)	5.8	5.9	0.1	6.6	8.4	86.9*	-7.0	-4.8
O=C(Nc1nc2nccc(-c3ccccc3)n2n1)c1ccccc1	1.3	28.6	0.7	0.7	-0.7	3.0	.	.
CCOC(=O)/C(C#N)=C/c1ccc(OCC(=O)Nc2ccc(C)c(C)c2)c(OC)c1	-1.3	1.5	2.1	0.4	0.6	54.1*	2.4	-2.3
O=C(CNC(=O)c1sc2ccccc2c1Cl)NC1CC1	-6.8	-8.0	-1.8	0.6	4.7	0.4	.	.
Cc1ccc(C2(C(F)(F)F)NC(=O)N3CCN=C3S2)cc1 (stereo unspecified)	2.6	34.9	-5.0	3.1	-7.0	95.0*	3.8	5.4
COc1ccc(/C=C(\C#N)C(=O)NCC2CCCO2)cc1OC (stereo unspecified)	-0.6	-20.1	-1.9	-1.1	-3.6	8.7	.	.
CC1(C(=O)NS(=O)(=O)C2CC2)CCCN(C(=O)c2ccc3c(c2)OCO3)C1 (stereo unspecified)	2.7	1.6	-1.2	-0.9	.	3.8	.	.
COc1ccc(N2C(=O)C(CC(N)=O)N(NC(=O)CCc3ccccc3)C2=O)cc1 (stereo unspecified)	-0.1	-3.5	0.6	-3.4	-10.6	2.3	.	.
SMILES	NadD inh	SUMO1 PPI mod	LMPTP block	STEP inh	Scp1 inh	DNMT1 inh	DNMT1 confirm	Beacon interf	others
CCCCn1c(N)c(N(CC(C)C)C(=O)CSc2ccccc2C)c(=O)[nH]c1=O	-6.2	0.4	-0.7	-0.8	-3.8	2.3	.	.
CCCCCCCCC(=O)c1c(OC)oc(C=O)cc1=O	25.5	8.2	7.5	-4.3	.	98.3*	38.2*	3.0	Beacon interf DR=>99
CCCn1c(N)c(N(CCOC)C(=O)c2cc(Cl)nc3ccccc23)c(=O)[nH]c1=O	3.4	-5.6	-0.6	-2.7	-9.0	0.8	.	.
COc1cc(/C=C/C(=O)N(Cc2ccccc2)c2ccccn2)cc(OC)c1OC	-4.2	1.1	-0.4	-3.3	-4.8	53.0*	-0.6	9.5
Cc1cc(/C=N/Nc2ccc([N+](=O)[O-])cn2)c(C)n1-c1ccc(C(=O)O)cc1	17.5	10.2	12.0	6.1	57.0*	61.4*	3.9	0.9
S=c1[nH]nc(-c2cccc(Cl)c2)n1/N=C/c1ccc(-c2ccccc2Br)o1	21.3	-0.9	3.7	-1.3	-19.9	62.2*	13.1	-0.3
CCC(CC)C(=O)N(C)c1c(C)nc2c(OCc3ccccc3C)cccn12	-0.6	-3.8	0.9	0.3	.	68.2*	-0.2	-0.3
CC1(NC(=O)CCc2nc3sc4c(c3c(=O)[nH]2)CCCC4)CCS(=O)(=O)C1 (stereo unspecified)	3.6	12.2	17.7	4.1	.	54.4*	6.5	-4.4
O=c1[nH]c(SCc2ccccc2)nc2[nH]ncc12	-0.8	4.2	-0.9	-2.3	-1.2	1.6	.	.
